Data on 5 compounds can be found in publication PMC6500731 (Clinical cancer research : an official journal of the …, 2018).

Holding throughout (assay type): cell-based
Assay [1] deals with Non-Hodgkin Lymphoma cell lines. The assay can be described thus: Viability assay. The following applies: initial screen hits, DLBCL cell lines, Fig. 1A.
The subject of assay [2] is protein synthesis in DLBCL cells. The assay can be described thus: O-propargyl puromycin. The following applies: concentrations relative to LD50, 4, 16 or 24 hours. In a few lines:
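DLBCL cells treated 4, 16 or 24 h with test compound, silvestrol or carboplatin, at concentrations scaled to each agent's LD50. Cells pulsed with O-propargyl puromycin, washed twice in PBS and click-labelled with Alexa-488 azide. Flow cytometry gave mean fluorescence on live-gated cells, normalised to DMSO. Mean ± SEM, n=3; unpaired two-tailed t-tests with Benjamini–Krieger–Yekutieli correction.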

Assay [3] relates to NIH/3T3 cells. The assay can be described thus: Viability.
For assay [4], the system named is SNU-398. In words: Western blot in SNU-398 cells. The following applies: 16 hours, 200 nM rapamycin, 100 nM silvestrol, 1 μM elatol.
The subject of assay [5] is SNU-398. In words: Viability assay in SNU-398 cells. The note with it: for type of effect on SNU-398 cells: 72-hour treatment.

Take `C=C1CC[C@@](C)(c2cc(Br)c(C)cc2O)[C@H]1C` [allolaurinterol, reference compound]: in assay [1], the “activity against non-Hodgkin lymphoma (NHL) cell lines (LD50)” value is over 10 µM.

Consider `N.N.O=C([O-])C1(C(=O)[O-])CCC1.[Pt+2]` [carboplatin], for which the “protein synthesis measured by incorporation of OPP” value in assay [2] was “no significant decline”. The “change in drug sensitivity on eIF4A1 knockdown” value in assay [3] (NIH-3T3 shRLuc vs sh4A1) is “no change in drug sensitivity”.

As for `CC(C)=C[C@@H]1C[C@H](C)c2c(O)cc(C)c3c2C1=C(C)C(=O)C3=O` [elisabatin A, reference compound], the “activity against non-Hodgkin lymphoma (NHL) cell lines (LD50)” value in assay [1] was over 10 µM.

Consider `CO[C@H]1C[C@@H]2CC[C@@H](C)[C@@](O)(O2)C(=O)C(=O)N2CCCC[C@H]2C(=O)O[C@H]([C@H](C)C[C@@H]2CC[C@@H](O)[C@H](OC)C2)CC(=O)[C@H](C)/C=C(\C)[C@@H](O)[C@@H](OC)C(=O)[C@H](C)C[C@H](C)/C=C/C=C/C=C/1C` [rapamycin, reference compound], for which the “activity against mTORC1 targets (phosphorylation of S6 and 4EBP1)” value in assay [4] is listed as “potently inhibits phosphorylation”. Moreover, in assay [5], the “type of effect on SNU-398 cells” value is recorded as “cytostatic”.

Turning to `COC(=O)[C@H]1[C@@H](O)[C@@]2(O)c3c(OC)cc(O[C@@H]4O[C@@H]([C@H](O)CO)CO[C@H]4OC)cc3O[C@@]2(c2ccc(OC)cc2)[C@@H]1c1ccccc1` [silvestrol], the “activity against mTORC1 targets (phosphorylation of S6 and 4EBP1)” value in assay [4] is recorded as “no activity”. The “protein synthesis measured by incorporation of OPP” value in assay [2] is listed as “global decline of protein synthesis”. For the same compound, the “type of effect on SNU-398 cells” value in assay [5] is listed as “highly cytotoxic”. Further, the LD50 in assay [5] (SNU-398, 72-hour treatment) is 41 nM. Also, the “increased potency of silvestrol relative to elatol” value in assay [3] (3T3 fibroblasts, Fig. 5F) is recorded as over 500 x.
